Results from ChEMBL document CHEMBL4680176, “Identification of DOT1L inhibitors by structure-based virtual screening adapted from a nucleoside-focused library” (Eur J Med Chem, 2020).
pIC50: −log10 of the molar value. One block for each compound: values may come before it. Calls of active or inactive are those of the source. No cut-off for these calls is given here.

Legend:
[1] = target: T1, Histone-lysine N-methyltransferase, H3 lysine-79 specific (Homo sapiens, UniProt Q8TEK3); test: Binding affinity to recombinant human N-terminal GST-tagged DOT1L (1 to 420 residues) expressed in Escherichia coli BL21 (DE3) assessed as increase in melting temperature at 100 uM incubated for 1 min by 1,8-ANS probe based thermal shift assay
Target sequence in this assay (Q8TEK3 whole entry, looked up, the tested form may be a part): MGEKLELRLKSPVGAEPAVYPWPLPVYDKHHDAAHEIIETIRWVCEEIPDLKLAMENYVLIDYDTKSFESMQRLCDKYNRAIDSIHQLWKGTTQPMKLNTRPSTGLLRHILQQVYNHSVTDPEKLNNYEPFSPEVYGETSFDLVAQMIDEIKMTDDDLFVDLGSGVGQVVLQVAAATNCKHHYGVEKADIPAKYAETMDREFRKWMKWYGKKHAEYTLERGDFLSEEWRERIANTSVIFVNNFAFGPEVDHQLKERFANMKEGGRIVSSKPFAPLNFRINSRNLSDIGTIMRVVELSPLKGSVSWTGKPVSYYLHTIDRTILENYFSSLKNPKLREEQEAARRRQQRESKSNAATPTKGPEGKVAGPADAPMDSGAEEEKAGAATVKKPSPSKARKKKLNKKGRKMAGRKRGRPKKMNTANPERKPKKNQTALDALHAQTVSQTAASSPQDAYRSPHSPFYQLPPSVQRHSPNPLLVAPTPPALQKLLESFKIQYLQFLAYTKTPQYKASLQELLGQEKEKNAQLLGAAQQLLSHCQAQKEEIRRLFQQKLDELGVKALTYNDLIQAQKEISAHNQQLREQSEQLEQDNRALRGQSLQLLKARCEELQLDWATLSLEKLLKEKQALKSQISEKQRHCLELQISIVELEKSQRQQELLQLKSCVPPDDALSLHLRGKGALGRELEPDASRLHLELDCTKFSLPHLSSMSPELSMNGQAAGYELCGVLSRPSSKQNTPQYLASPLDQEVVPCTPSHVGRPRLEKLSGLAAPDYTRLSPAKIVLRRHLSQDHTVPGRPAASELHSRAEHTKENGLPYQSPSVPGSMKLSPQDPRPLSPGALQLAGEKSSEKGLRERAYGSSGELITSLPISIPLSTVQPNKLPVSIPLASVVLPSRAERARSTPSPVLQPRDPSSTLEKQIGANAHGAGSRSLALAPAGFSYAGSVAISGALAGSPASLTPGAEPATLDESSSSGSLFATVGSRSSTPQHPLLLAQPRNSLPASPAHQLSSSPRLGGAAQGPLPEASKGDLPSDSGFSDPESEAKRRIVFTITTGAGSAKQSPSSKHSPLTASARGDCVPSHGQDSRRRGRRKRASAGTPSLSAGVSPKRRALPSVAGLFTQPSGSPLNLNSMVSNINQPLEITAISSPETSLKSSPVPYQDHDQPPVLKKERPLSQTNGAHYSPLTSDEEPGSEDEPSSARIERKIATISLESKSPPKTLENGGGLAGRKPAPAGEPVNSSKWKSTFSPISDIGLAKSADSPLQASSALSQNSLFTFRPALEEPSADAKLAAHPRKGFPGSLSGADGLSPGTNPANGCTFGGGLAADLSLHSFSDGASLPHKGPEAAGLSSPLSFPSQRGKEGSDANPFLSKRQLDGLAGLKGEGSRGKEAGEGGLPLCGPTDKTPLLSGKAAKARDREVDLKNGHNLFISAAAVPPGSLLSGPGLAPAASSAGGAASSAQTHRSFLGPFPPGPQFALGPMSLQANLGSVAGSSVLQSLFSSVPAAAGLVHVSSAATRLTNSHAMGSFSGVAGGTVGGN

[2] = target: T1, Histone-lysine N-methyltransferase, H3 lysine-79 specific; test: Inhibition of recombinant human N-terminal GST-tagged DOT1L (1 to 420 residues) expressed in Escherichia coli BL21 (DE3) using nucleosome as substrate incubated for 1 hr in presence of [3H]-SAM by liquid scintillation counting method
Procedure, shortened: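 GST-tagged DOT1L catalytic domain (1-420), expressed in E. coli BL21(DE3) and Ni-affinity purified, used at 125 nM. Compound added before SAM start; 1 hr at room temperature. Product captured on P81 filters, NaHCO3-washed, and counted by scintillation.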
Target sequence in this assay (Q8TEK3 whole entry, the tested form may be a part): as the sequence (Q8TEK3 whole entry, looked up, the tested form may be a part) above

[3] = target: T1, Histone-lysine N-methyltransferase, H3 lysine-79 specific; test: Inhibition of recombinant human N-terminal GST-tagged DOT1L (1 to 420 residues) expressed in Escherichia coli BL21 (DE3) using histone as substrate incubated for 1 hr by MTase-glo based luminescence assay
Target sequence in this assay (Q8TEK3 whole entry, the tested form may be a part): as the sequence (Q8TEK3 whole entry, looked up, the tested form may be a part) above

[4] = target: T1, Histone-lysine N-methyltransferase, H3 lysine-79 specific; test: Binding affinity to recombinant human N-terminal GST-tagged DOT1L (1 to 420 residues) expressed in Escherichia coli BL21 (DE3) assessed as increase in melting temperature at 100 uM incubated for 1 min by 1,8-ANS probe based thermal shift assay
Target sequence in this assay (Q8TEK3 whole entry, looked up, the tested form may be a part): as above

[5] = target: DNA (cytosine-5)-methyltransferase 1 (Homo sapiens, UniProt P26358); test: Inhibition of recombinant human DNMT1 using poly(dl-dC) as substrate by hotspot assay
[6] = target: Histone-lysine N-methyltransferase EZH2 (Homo sapiens, UniProt Q15910); test: Inhibition of recombinant human EZH2 using core histone as substrate by hotspot assay
[7] = target: T2, Histone-lysine N-methyltransferase EHMT2 (Homo sapiens, UniProt Q96KQ7); test: Inhibition of recombinant human G9a using histone H3 (1 to 21) as substrate by hotspot assay; details: for pIC50: read-out: IC50
T2 sequence (Q96KQ7 whole entry): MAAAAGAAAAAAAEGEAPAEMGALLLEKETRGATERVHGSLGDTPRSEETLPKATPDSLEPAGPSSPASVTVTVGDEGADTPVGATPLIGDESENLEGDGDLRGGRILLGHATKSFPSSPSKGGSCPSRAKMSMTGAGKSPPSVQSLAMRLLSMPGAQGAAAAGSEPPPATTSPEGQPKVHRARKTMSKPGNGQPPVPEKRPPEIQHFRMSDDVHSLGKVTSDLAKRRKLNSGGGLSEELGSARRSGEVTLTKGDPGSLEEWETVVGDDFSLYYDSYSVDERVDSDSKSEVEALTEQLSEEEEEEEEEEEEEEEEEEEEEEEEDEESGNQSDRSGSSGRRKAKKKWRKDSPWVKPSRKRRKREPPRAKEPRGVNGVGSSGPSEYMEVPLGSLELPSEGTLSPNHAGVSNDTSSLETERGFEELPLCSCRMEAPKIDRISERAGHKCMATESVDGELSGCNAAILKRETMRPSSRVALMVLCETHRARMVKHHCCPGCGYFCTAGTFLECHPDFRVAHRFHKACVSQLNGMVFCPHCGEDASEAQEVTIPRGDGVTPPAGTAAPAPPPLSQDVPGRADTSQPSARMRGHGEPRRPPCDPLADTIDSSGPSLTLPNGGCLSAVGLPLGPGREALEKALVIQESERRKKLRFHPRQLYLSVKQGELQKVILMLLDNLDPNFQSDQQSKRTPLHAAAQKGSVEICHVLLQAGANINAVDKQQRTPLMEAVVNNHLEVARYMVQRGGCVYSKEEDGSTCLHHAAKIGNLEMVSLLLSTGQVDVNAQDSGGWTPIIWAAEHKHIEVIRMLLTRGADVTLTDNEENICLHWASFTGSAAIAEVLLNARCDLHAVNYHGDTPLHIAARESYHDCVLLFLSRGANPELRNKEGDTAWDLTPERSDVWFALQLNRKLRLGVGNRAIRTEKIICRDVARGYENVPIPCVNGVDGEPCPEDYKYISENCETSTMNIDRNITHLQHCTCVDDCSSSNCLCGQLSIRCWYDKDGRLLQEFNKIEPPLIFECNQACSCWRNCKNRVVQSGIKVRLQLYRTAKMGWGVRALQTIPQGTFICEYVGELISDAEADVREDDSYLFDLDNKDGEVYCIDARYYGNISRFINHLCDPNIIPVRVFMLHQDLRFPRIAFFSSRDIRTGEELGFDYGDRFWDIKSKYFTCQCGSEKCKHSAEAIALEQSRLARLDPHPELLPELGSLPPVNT

[8] = target: T3, Histone-lysine N-methyltransferase SETD7 (Homo sapiens, UniProt Q8WTS6); test: Inhibition of recombinant human SET7/9 using core histone as substrate by hotspot assay
T3 sequence (Q8WTS6 whole entry): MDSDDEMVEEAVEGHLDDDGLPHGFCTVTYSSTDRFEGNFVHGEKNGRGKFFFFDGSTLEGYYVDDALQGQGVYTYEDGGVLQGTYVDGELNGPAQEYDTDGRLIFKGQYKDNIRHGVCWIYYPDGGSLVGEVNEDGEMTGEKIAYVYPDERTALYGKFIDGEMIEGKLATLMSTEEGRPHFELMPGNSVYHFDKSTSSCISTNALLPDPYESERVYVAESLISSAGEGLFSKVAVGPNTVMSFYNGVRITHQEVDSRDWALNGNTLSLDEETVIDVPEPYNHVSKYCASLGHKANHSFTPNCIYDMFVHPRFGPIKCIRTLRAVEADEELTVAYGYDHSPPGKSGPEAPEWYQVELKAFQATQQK

[9] = target: Protein arginine N-methyltransferase 3 (Homo sapiens, UniProt O60678); test: Inhibition of recombinant human PRMT3 using histone H4 as substrate by hotspot assay; details: for pIC50: read-out: IC50
[10] = target: Protein arginine N-methyltransferase 5 (Homo sapiens, UniProt O14744); test: Inhibition of recombinant human PRMT5 using histone H2A as substrate by hotspot assay
[11] = target: T4, Protein arginine N-methyltransferase 7 (Homo sapiens, UniProt Q9NVM4); test: Inhibition of recombinant human PRMT7 using GST-GAR as substrate by hotspot assay; details: for pIC50: read-out: IC50
T4 sequence (Q9NVM4 whole entry): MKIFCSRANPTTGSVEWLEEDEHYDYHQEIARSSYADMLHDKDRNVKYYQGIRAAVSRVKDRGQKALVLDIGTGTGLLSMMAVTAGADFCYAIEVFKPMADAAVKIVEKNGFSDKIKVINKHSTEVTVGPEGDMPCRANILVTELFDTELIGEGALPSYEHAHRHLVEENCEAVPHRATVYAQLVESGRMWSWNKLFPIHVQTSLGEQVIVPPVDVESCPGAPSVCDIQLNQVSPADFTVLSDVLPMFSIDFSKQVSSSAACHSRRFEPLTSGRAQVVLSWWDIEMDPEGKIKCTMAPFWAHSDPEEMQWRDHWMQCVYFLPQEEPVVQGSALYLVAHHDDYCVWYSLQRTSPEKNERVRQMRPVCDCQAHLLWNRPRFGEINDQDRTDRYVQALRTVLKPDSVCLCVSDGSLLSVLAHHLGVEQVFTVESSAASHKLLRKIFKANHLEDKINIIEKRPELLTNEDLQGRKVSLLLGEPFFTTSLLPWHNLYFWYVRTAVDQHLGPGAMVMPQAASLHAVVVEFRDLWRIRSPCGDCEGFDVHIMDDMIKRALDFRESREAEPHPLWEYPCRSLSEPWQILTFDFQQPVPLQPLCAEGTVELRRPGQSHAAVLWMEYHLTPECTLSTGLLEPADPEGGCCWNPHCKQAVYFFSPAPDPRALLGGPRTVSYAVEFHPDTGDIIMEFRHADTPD

[12] = target: Protein arginine N-methyltransferase 8 (Homo sapiens, UniProt Q9NR22); test: Inhibition of recombinant human PRMT8 using histone H4 as substrate by hotspot assay
[13] = target: T5, Histone H3 methyltransferase DOT1 variant d (Mus musculus) (UniProt Q679P4); test: Inhibition of DOT1L in mouse bone marrow cell transformed with MLL-AF9 cells assessed as reduction in H3K36 methylation at 100 uM measured upto 9 days by Western blot analysis; assay type: cell-based; details: time day <=9
T5 sequence (whole entry): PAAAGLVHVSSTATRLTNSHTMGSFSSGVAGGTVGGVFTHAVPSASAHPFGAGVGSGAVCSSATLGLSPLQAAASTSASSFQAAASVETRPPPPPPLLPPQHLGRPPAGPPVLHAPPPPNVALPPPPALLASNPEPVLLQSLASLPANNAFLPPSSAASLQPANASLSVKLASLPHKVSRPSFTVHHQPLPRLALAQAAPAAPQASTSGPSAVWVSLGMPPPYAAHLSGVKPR

[14] = target: T5, Histone H3 methyltransferase DOT1 variant d (Mus musculus); test: Inhibition of DOT1L in mouse bone marrow cell transformed with MLL-AF9 cells assessed as reduction in H3K79 methylation at 100 uM measured upto 9 days by Western blot analysis; assay type: cell-based; details: time day <=9, TDE = time-dependent effect
[15] = target: T5, Histone H3 methyltransferase DOT1 variant d (Mus musculus); test: Inhibition of DOT1L in mouse bone marrow cell transformed with MLL-AF9 cells assessed as reduction in H3K27 methylation at 100 uM measured upto 9 days by Western blot analysis; assay type: cell-based; details: time day <=9

Chain of Protein arginine N-methyltransferase 5 (O14744 whole entry): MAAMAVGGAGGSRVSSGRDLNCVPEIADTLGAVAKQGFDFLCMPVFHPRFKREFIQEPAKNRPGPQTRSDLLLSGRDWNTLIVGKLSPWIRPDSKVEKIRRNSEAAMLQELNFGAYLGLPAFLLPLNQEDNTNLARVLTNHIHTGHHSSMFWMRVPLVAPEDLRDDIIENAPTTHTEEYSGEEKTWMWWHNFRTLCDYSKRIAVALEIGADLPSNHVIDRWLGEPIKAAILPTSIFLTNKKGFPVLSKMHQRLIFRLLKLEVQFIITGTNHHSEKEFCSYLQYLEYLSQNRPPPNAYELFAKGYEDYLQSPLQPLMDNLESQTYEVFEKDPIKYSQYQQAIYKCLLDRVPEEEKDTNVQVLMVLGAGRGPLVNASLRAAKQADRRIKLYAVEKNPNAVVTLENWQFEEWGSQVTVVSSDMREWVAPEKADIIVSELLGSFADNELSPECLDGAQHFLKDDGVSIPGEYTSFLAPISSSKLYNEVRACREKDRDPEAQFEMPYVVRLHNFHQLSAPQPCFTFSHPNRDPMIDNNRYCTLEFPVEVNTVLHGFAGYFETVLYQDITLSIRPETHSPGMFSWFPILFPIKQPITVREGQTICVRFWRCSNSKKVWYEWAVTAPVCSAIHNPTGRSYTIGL
Chain of DNA (cytosine-5)-methyltransferase 1 (P26358 whole entry): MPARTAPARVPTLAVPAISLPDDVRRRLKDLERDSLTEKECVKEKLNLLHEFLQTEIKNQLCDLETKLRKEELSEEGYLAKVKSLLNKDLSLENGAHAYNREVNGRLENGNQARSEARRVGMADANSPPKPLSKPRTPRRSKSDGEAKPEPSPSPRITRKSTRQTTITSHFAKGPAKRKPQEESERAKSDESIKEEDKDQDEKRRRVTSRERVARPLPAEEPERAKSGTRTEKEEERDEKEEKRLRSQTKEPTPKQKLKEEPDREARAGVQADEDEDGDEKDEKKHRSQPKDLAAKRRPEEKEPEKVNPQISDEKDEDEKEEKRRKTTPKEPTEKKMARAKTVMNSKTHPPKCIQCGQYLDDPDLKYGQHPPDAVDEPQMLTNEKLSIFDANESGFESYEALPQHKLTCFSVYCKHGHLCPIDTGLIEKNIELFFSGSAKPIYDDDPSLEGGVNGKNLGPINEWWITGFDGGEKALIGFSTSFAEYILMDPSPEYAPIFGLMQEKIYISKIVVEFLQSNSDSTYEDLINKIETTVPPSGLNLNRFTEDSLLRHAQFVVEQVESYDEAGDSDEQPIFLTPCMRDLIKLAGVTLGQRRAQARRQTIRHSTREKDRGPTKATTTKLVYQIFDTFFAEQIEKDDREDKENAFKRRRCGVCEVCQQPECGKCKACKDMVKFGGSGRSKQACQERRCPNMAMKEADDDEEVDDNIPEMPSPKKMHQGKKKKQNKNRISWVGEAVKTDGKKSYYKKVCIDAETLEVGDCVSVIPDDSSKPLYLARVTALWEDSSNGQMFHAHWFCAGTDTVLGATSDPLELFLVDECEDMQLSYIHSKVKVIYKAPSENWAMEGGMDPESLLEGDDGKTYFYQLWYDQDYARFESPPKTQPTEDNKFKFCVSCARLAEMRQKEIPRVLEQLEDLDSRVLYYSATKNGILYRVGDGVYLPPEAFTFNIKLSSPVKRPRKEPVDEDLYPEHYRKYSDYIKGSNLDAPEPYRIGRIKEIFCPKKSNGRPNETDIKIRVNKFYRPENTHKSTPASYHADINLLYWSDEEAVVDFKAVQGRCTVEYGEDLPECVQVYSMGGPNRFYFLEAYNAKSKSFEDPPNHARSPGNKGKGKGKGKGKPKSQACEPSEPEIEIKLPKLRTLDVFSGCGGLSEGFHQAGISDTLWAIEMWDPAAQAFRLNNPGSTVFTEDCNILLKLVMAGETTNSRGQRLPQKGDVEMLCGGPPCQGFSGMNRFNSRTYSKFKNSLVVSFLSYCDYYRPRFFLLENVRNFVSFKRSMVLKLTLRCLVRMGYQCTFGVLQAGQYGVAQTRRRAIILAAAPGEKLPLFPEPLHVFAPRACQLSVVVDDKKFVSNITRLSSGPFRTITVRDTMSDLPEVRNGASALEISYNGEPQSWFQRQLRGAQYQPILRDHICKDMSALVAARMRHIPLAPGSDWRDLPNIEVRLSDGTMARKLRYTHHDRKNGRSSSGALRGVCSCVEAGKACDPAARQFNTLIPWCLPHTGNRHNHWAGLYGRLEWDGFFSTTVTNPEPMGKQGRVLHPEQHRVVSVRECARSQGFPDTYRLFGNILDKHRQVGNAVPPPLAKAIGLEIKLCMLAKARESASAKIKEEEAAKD
Chain of Histone-lysine N-methyltransferase EZH2 (Q15910 whole entry): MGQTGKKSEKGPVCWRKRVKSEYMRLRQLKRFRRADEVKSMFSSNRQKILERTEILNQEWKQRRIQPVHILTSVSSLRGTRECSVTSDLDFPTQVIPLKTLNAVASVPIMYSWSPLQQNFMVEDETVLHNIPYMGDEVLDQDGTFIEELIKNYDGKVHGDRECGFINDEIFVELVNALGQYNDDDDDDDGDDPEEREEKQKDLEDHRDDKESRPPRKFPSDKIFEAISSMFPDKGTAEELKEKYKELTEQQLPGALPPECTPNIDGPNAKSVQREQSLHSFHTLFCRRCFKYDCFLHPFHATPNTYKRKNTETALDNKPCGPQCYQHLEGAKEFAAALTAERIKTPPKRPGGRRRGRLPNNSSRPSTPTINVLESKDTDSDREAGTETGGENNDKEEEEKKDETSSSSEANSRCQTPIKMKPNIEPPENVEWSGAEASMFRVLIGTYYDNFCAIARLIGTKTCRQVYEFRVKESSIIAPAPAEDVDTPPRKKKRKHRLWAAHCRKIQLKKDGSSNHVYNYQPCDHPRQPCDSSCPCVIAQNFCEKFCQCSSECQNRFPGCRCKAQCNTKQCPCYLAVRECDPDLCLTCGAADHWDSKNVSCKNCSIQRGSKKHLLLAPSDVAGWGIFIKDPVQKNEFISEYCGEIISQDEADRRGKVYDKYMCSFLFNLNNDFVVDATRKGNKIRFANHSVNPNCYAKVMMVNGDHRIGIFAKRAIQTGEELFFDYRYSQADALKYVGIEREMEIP
Chain of Protein arginine N-methyltransferase 8 (Q9NR22 whole entry): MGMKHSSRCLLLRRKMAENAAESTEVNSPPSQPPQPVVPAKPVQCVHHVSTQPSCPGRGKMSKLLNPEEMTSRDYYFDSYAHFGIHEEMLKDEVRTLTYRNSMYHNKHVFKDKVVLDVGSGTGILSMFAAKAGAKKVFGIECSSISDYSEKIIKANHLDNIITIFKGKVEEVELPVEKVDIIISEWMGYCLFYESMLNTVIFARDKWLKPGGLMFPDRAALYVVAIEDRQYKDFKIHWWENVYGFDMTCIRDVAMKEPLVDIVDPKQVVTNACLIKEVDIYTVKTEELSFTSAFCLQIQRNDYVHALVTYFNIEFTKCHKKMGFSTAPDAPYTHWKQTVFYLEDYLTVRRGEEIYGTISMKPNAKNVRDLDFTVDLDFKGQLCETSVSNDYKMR

Activity [1]: Active
pIC50 [2]: 3.92
Structure (SMILES): Nc1ncnc2c1ncn2[C@@H]1O[C@H](CNCc2ccc(OCc3ccccc3)cc2)[C@@H](O)[C@H]1O

Structure (SMILES): Cc1ccc(NC(=O)c2ncn(CC(=O)NCc3ccc4[nH]ncc4c3)n2)cc1C
pIC50 [3]: 4.43

Structure (SMILES): Nc1ncnc2c1ccn2CCNC(=O)Cn1cnc(C(=O)NC2CCCCC2)n1
pIC50 [3]: < 4.00

pIC50 [2]: 3.17
Activity [4]: Active
Structure (SMILES): O=C(Nc1ccn(CCCNCc2ccc3c(c2)OCO3)c(=O)n1)OCc1ccccc1

Activity [1]: Active
pIC50 [2]: 4.04
Structure (SMILES): Nc1ncnc2c1ncn2[C@@H]1O[C@H](CNCc2ccc(OCC(=O)Nc3nccs3)cc2)[C@@H](O)[C@H]1O

Structure (SMILES): CC(C)(C)c1ccc(NC(=O)c2ncn(CC(=O)NCc3ccc4[nH]ncc4c3)n2)cc1
pIC50 [3]: 4.65
IC50 [5]: Not Active
pIC50 ([6]; read-out: IC50): < 3.60
pIC50 [7]: < 3.60
IC50 [8]: Not Active
IC50 [9]: Not Active
IC50 [10]: Not Active

Activity [1]: Active
pIC50 [2]: 4.49
Structure (SMILES): Nc1ncnc2c1ncn2[C@@H]1O[C@H](CNCc2ccc(-c3cc(C(F)(F)F)ccc3Cl)o2)[C@@H](O)[C@H]1O

Structure (SMILES): Cc1ccc(NC(=O)c2ncn(CC(=O)NCCn3cnc4[nH]ccc4c3=O)n2)cc1C
pIC50 [3]: 3.86

Activity [1]: Active
pIC50 [2]: 3.77
Structure (SMILES): Nc1ncnc2c1ncn2[C@@H]1O[C@H](CNC(=O)[C@@H](N)Cc2ccc(C(F)(F)F)cc2)[C@@H](O)[C@H]1O

pIC50 [2]: 3.15
Activity [4]: Active
Structure (SMILES): O=C(Nc1ccn(CCCN2CCC(c3ccccc3)CC2)c(=O)n1)OCc1ccccc1

Structure (SMILES): Cc1ccc(NC(=O)c2ncn(CC(=O)NCc3ccc4c(c3)OCO4)n2)cc1C
pIC50 [2]: 4.08
pIC50 [3]: 4.39
Activity [4]: Active

Structure (SMILES): O=C(Cn1cnc(C(=O)NC2CCCCC2)n1)NCc1ccc2[nH]ncc2c1
pIC50 [3]: < 4.00

pIC50 [2]: 3.89
Activity [4]: Active
Structure (SMILES): Cc1ccc(NC(=O)c2ncn(CC(=O)NCc3nc4ccccc4[nH]3)n2)cc1C

Structure (SMILES): Cc1ccc(NC(=O)c2ncn(CC(=O)NCCn3ccc4c(N)ncnc43)n2)cc1C
pIC50 [3]: 4.96
pIC50 ([5]; read-out: IC50): < 3.60
IC50 [6]: Not Active
IC50 [7]: Not Active
IC50 [8]: Not Active
IC50 [9]: Not Active
IC50 [10]: Not Active

Activity [1]: Active
pIC50 [2]: 4.24
Structure (SMILES): Nc1ncnc2c1ncn2[C@@H]1O[C@H](CNC(=O)[C@@H](N)Cc2ccc(C(=O)c3ccccc3)cc2)[C@@H](O)[C@H]1O

Structure (SMILES): Cc1ccc(NC(=O)c2ncn(CC(=O)NCc3ccc4c(N)nccc4c3)n2)cc1C
pIC50 [3]: 4.16
IC50 [9]: Not Active
IC50 [10]: Not Active
pIC50 [11]: 4.16
pIC50 [12]: 3.67

Structure (SMILES): CC(C)(C)c1ccc(NC(=O)c2ncn(CC(=O)NCc3ccc4c(N)nccc4c3)n2)cc1
pIC50 [3]: 4.71
IC50 [5]: Not Active
IC50 [6]: Not Active
pIC50 [7]: 4.21
pIC50 ([8]; read-out: IC50): 4.10
pIC50 [9]: 4.60
pIC50 ([10]; read-out: IC50): 3.95
pIC50 [11]: 4.21
pIC50 [12]: 4.27

Structure (SMILES): CC(C)(C)c1ccc(NC(=O)c2ncn(CC(=O)NCc3ccc4c(c3)OCO4)n2)cc1
pIC50 [3]: 4.63

inhibition [13]: inactive
Activity [1]: Active
inhibition [14]: Tde
inhibition [15]: inactive
pIC50 [2]: 4.26
Structure (SMILES): Nc1ncnc2c1ncn2[C@@H]1O[C@H](CNCc2ccc(OCC(=O)Nc3ccccn3)cc2)[C@@H](O)[C@H]1O

Activity [1]: Active
pIC50 [2]: 4.07
Structure (SMILES): Nc1ncnc2c1ncn2[C@@H]1O[C@H](C(=O)N2CCC[C@H]2C(=O)OCc2ccccc2)[C@@H](O)[C@H]1O

Structure (SMILES): Nc1ncnc2c1ncn2[C@@H]1O[C@H](CSCC[C@H](N)C(=O)O)[C@@H](O)[C@H]1O [S-ADENOSYLHOMOCYSTEINE]
pIC50 [9]: 6.12

Structure (SMILES): Nc1nccc2cc(CNC(=O)Cn3cnc(C(=O)NC4CCCCC4)n3)ccc12
pIC50 [3]: < 4.00
IC50 [9]: Not Active
IC50 [10]: Not Active
IC50 [11]: Not Active
pIC50 [12]: 4.02

Structure (SMILES): Cc1ccc2nc(NC(=O)c3ncn(CC(=O)NCc4ccc5c(c4)OCO5)n3)[nH]c2c1
pIC50 [3]: 4.25

Structure (SMILES): O=C(Cn1cnc(C(=O)NC2CCCCC2)n1)NCc1ccc2c(c1)OCO2
pIC50 [3]: < 4.00
